Screening results (PubChem BioAssay)
Apaf1 activ = human Apaf-1 activation; activity change, negative = activation, % at 20 µM; O14727; Apaf-1 apoptosome caspase-3 activation, DEVD-Rh110 fluorescence; hits give low values; 330,000 tested, 0.31% active;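 active = activity change at or below -40% at 20 µM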
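Material: biochemical Apaf-1 apoptosome reconstitution; Medium: 20 mM HEPES buffer, pH 7.5, containing CHAPS and BSA; Reagent: dATP, cytochrome c, and (Z-DEVD)2-Rh110 caspase-3 substrate; Times: 30 min preincubation, 50 min reaction, room temperature; Signal: Rh110 fluorescence, excitation 480 nm, emission 540 nm; Measure: Caspase-3 activity via Apaf-1.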
Rh110 interf act = interferes with Rh110 fluorescence, flagging false Apaf-1 activators; shares compounds with Apaf1 activ; Rh110 fluorescence interference, quenched caspase reaction, Ex480/Em540; fluorescence interference (activity change), % at 20 µM, hits read low; 980 tested, under 10 active; AID 504616;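 active = mean activity change at or below -40% when tested at 20 µM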
Apaf-1 act conf2 = Apaf-1 (human) activation, single-dose confirmed | activity change, negative = activation, % at 20 µM | 980 tested, 5% active | shares compounds with Apaf1 activ | AID 504617 | reconstituted apoptosome caspase-3 activity, DEVD-Rh110 fluorescence; hits give low values;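 active = mean activity change at or below -40%, meaning activation of 40% or more, at 20 µM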
Numbers stand for hits; – = inactive; · = not tested or not shown. These entries were drawn from the full list.

SMILES | Apaf1 activ | Rh110 interf act | Apaf-1 act conf2
C#CCOCCOCCOCCNc1nc(N2CCN(C(=O)[C@H](CCCN=C(N)N)n3cc(C(N)[C@@H](C)CC)nn3)CC2)nc(N2CCN(C(=O)[C@H](CCCCN)n3cc([C@@H](N)[C@H](C)CC)nn3)CC2)n1 (stereo not given in full) | – | · | ·
CCOC(=O)C1CCCN(C(=O)c2cccc(S(=O)(=O)N(C)c3c(C)n(C)n(-c4ccccc4)c3=O)c2)C1 (stereo not given) | – | · | ·
CC[C@@H](C)[C@@H]1CN([C@@H](CN2CCC[C@H]2CN2C(N)=NC[C@@H]2Cc2ccccc2)C(C)C)C(=N)N1CCCC1CCCC1 | – | · | ·
CC(C)(C)c1ccc(C(=O)NNC(=S)NCc2ccco2)cc1 | -41 | – | –
CN(C)c1cccc2c1c(NC(=O)Nc1ccccc1)nn2C | – | · | ·
CCC(C)(C)c1ccc(OCCCC[n+]2ccccc2)c(C(C)(C)CC)c1 | – | · | ·
CCOC(=O)c1c(NC(=O)c2cccs2)sc(C)c1CC | – | · | ·
CC1CC2(CCCCC2)N2C(=O)C(=O)c3cccc1c32 (stereo not given) | – | · | ·
CC(=O)CCc1ccc(OCC(O)CNC2CCCc3ccccc32)cc1 (stereo not given) | – | · | ·
COc1ccc(S(=O)(=O)N2CCCCCC2)cc1C(=O)N(C)Cc1c(F)cccc1Cl | – | · | ·
Nc1ccc(N2CCOCC2)c2nonc12 | – | · | ·
O=C(Nc1ccc(OC(F)F)c(Cl)c1)[C@@H]1CCCN1C(=O)c1cccs1 | – | · | ·
COc1ccc(CCNC(=O)c2ccc3nc(-c4ccco4)c(-c4ccco4)nc3c2)cc1OC | – | · | ·
CCn1cc(CN2CCC(n3nccc3NC(=O)Cc3ccccc3)CC2)cn1 | -53.4 | – | –
CC(C)c1ccc(NC(=S)Nc2cccc3ccccc23)cc1 | – | · | ·
CC(CCC(C)C(C)(C)C)[C@@H]1CC[C@H]2C3C[C@H](OS(O)(=S)=S)[C@H]4C[C@H](OS(O)(=S)=S)[C@@H](OS(O)(=S)=S)C[C@]4(C)[C@H]3CC[C@]12C (stereo not given in full) (tested in a mixture with another compound) | – | · | ·
Nc1ccc2nc3c(c(Cl)c2c1)CCCC3 | – | · | ·
CC1=NN(c2ccccc2)C(=O)C1 | – | · | ·
CCCCCCCc1ccc(C2NC(=S)NC3=C2C(=O)c2ccccc23)cc1 (stereo not given) | – | · | ·
CCOC(=O)CCC(=O)NNC(=O)COc1ccc(C(C)C)cc1Br | -108 | – | –
O=C(c1cccc(S(=O)(=O)N2CCN(c3ccc(F)cc3)CC2)c1)N1CCCCCCC1 | – | · | ·
O=C(Nc1ccccc1OC(F)F)c1oc2ccccc2c1COc1ccccc1 | -180 | – | –
CCOC(=O)c1c(NC(=O)c2ccco2)n(C2CCCCC2)c2nc3ccccc3nc12 | – | · | ·
O=C1C(Nc2cccc(O)c2)=C(N2CCCCC2)C(=O)c2ccccc21 | – | · | ·
CS(=O)(=O)N(CC(=O)Nc1ccccc1C(=O)N1CCOCC1)c1cccc(F)c1 | -57.3 | – | –
SMILES | Apaf1 activ | Rh110 interf act | Apaf-1 act conf2
O=C(c1ccccc1)N1CCCOC1c1ccccc1 (stereo not given) | -67.0 | – | –
CCc1ccccc1NC(=O)CCS(=O)(=O)c1ccc(OC)cc1 | -117 | – | –
O=C(N/N=C/c1ccc(-c2ccccc2[N+](=O)[O-])o1)[C@H]1C[C@@H]1c1ccccc1 | – | · | ·
C#CCOCCOCCOCCNc1nc(N2CCN(C(=O)CCCCCCCCCCNC(=O)[C@@H](CCSC)n3cc(CCO)nn3)CC2)nc(N2CCN(C(=O)CCCCCCCCCCNC(=O)[C@H](CCC(=O)O)n3cc(CCCCCN)nn3)CC2)n1 | – | · | ·
COc1cc2c(cc1OC)C(c1ccc(-c3ccc(Cl)c(Cl)c3)o1)=NCC2 | – | · | ·
COC(=O)c1ccccc1NC(=O)CN1C(=O)CSC1=O | -48.4 | – | –
CCC(CO)Oc1cc(NCc2ccc(F)cc2)c2ncn(C(C)C)c2c1 (stereo not given) | – | · | ·
Cc1ccc(NC(=O)C2CCCN2C(=O)NC2CCCCC2)cc1C (stereo not given) | -120.5 | – | –
Cc1ccc(C)c(NC(=S)NC(NC(=O)OCc2ccccc2)C(Cl)(Cl)Cl)c1 (stereo not given) | -41.5 | – | –
Cc1ccc(NC(=O)c2ncn(CC(=O)N[C@H](CO)Cc3c[nH]c4ccccc34)n2)cc1C | – | · | ·
CC(C)(C)NC(=O)CC1C(=O)NCCN1Cc1c(F)cccc1Cl (stereo not given) | -40.7 | – | –
O=C1Cc2ccccc2C(=O)N1OCc1ccc(Cl)cc1 | – | · | ·
COc1ccc(/C=C2/C(=O)N(c3ccccc3)N=C2C)cc1 | – | · | ·
O=C(c1ccccc1)c1coc2c1C(=O)c1ccccc1C2=O | – | · | ·
C#CCOCCOCCOCCNc1nc(N2CCN(C(=O)[C@H]([C@@H](C)CC)n3cc([C@@H](N)CC(C)C)nn3)CC2)nc(N2CCN(C(=O)[C@H](Cc3cc4ccccc4[nH]3)n3cc([C@@H](N)CC(C)C)nn3)CC2)n1 | – | · | ·
CCCCCCCCCCCCCCCC[N+](C)(C)CCN(Cc1ccc(OC)cc1)c1ncccn1 | – | · | ·
O=C(c1ccc(F)cc1)[C@@H]1[C@@H](C(=O)c2ccccc2)[C@@]2(C(=O)Nc3ccccc32)[C@H]2c3ccccc3C=CN12 | – | · | ·
O=[N+]([O-])c1cncc([N+](=O)[O-])c1Nc1cccc(O)c1 | -63.8 | – | –
CCOC(=O)c1c(C)c2c(=O)[nH]cnc2n1-c1ccccc1 | – | · | ·
CC[C@@H](C)[C@@H]1CN([C@@H](C)CN2CCC[C@H]2CN2C(N)=NC[C@@H]2Cc2ccccc2)C(=N)N1CCCC1CCCC1 | – | · | ·
CCCN[C@H]1CCc2nc(N)sc2C1 | – | · | ·
CCN(CC)CCCNc1ccc(-c2nnc(-c3ccc(OCC(C)C)cc3)o2)cn1 | – | · | ·
C=CCNC(=O)CN(c1cccc(Br)c1)S(C)(=O)=O | -55.6 | – | –
CNC[C@H](Cc1ccccc1)NC[C@@H](Cc1cccc2ccccc12)NCCc1ccc(C)cc1 | – | · | ·
CCC(COC(=O)c1ccccc1)Oc1cc(NCc2ccccc2)c2ncn(C(C)C)c2c1 (stereo not given) | – | · | ·
SMILES | Apaf1 activ | Rh110 interf act | Apaf-1 act conf2
COc1ccccc1N1C(C)=CC(=C(C#N)c2nc3ccccc3s2)C=C1C | – | · | ·
CC(=O)Nc1ccc(C(=O)COC(=O)c2nc3nc(C)cc(C)n3n2)cc1 | – | · | ·
Cc1ccc2nc(-c3cccnc3)c(NC3CCCCC3)n2c1 | -49.5 | – | –
CCOc1ccc(S(=O)(=O)N(CC(=O)N2CCc3ccccc32)Cc2ccco2)cc1 | -307.1 | – | –
COc1ccc(OC)c(NC(=O)CS(=O)(=O)Cc2nc(-c3ccccc3C)oc2C)c1 | -50 | – | –
Cc1ccc(S(=O)(=O)NC2=C(N3CCN(c4ccccc4F)CC3)C(=O)c3ccccc3C2=O)cc1 | – | · | ·
CCOC(=O)C1CCN(C(=O)c2c(C)oc3c2C(=O)c2ccccc2C3=O)CC1 | – | · | ·
CC[C@H](C)[C@@H](C(=O)NCCCCCCCCCCC(=O)N1CCN(C(=O)OC(C)(C)C)CC1)n1cc(CCCCN=C(NC(=O)OC(C)(C)C)NC(=O)OC(C)(C)C)nn1 | – | · | ·
CC(=O)NC1=C(N(C)C2CCS(=O)(=O)C2)C(=O)c2ccccc2C1=O (stereo not given) | – | · | ·
C#CCOCCOCCOCCNc1nc(N2CCN(C(=O)CCCCCCCCCCNC(=O)Cn3cc(C[C@@H](C)O)nn3)CC2)nc(N2CCN(C(=O)CCCCCCCCCCNC(=O)[C@@H](CCC(=O)O)n3cc(CCCCCN)nn3)CC2)n1 | – | · | ·
C=CCn1c(COc2cccc(C)c2)nnc1SC(C)C(=O)NC1CC1 (stereo not given) | – | · | ·
COc1cc(Br)c(C(=O)c2nccc3cc(OC)c(OC)cc23)cc1OC | – | · | ·
CCN(CC)c1ccc(/C=N/N2CCN(Cc3ccccc3)CC2)c(O)c1 | -50 | – | –
Cc1ccc(-n2nc3ccc(NC(=O)C(C)C)cc3n2)cc1 | -152 | – | –
Cc1noc(C)c1COC(=O)C1COc2ccccc2O1 (stereo not given) | -73 | – | –
Cc1ccc2oc(=O)cc(CN3CC(C)OC(C)C3)c2c1 (stereo not given) | -66 | – | –
